Results: ChEMBL document CHEMBL3044625, “Non-target-site-based resistance to ALS-inhibiting herbicides in six Bromus rigidus populations from Western Australian cropping fields” (Pest Manag Sci, 2012)
Calls of active or inactive are those of the source. The rule behind the calls is not given here.

Columns and labels:
[1] = system: Bromus diandrus var. rigidus; test: Resistance index, ratio of LD50 for ALS-inhibiting herbicide-resistant two-leaf stage Bromus diandrus var. rigidus biotype R6 to ALS-inhibiting herbicide-susceptible two-leaf stage Bromus diandrus var. rigidus; type: functional
In short: (§1)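 Seedlings germinated on 1% water agar (7–10 days, ambient) were sprayed at the 2–3-leaf stage with a sulfonylurea at 1.875–240 g ha−1, with no malathion. Percent survival was scored with three replicate treatments. LD50 came from non-linear regression, and R/S is the ratio of resistant to susceptible LD50.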

[2] = system: Bromus diandrus var. rigidus; test: Resistance index, ratio of LD50 for ALS-inhibiting herbicide-resistant two-leaf stage Bromus diandrus var. rigidus biotype R5 to ALS-inhibiting herbicide-susceptible two-leaf stage Bromus diandrus var. rigidus; type: functional; in short: as §1
[3] = system: Bromus diandrus var. rigidus; test: Herbicidal activity against ALS-inhibiting herbicide-resistant two-leaf stage Bromus diandrus var. rigidus biotype R1 seedlings exposed to compound spraying measured 28 days after compound spraying; type: functional; in short: as §1
[4] = system: Bromus diandrus var. rigidus; test: Herbicidal activity against ALS-inhibiting herbicide-resistant two-leaf stage Bromus diandrus var. rigidus biotype R6 seedlings exposed to compound spraying measured 28 days after compound spraying; type: functional; in short: as §1
[5] = system: Bromus diandrus var. rigidus; test: Herbicidal activity against ALS-inhibiting herbicide-resistant two-leaf stage Bromus diandrus var. rigidus biotype R2 seedlings exposed to compound spraying measured 28 days after compound spraying; type: functional; in short: as §1
[6] = system: Bromus diandrus var. rigidus; test: Resistance index, ratio of LD50 for ALS-inhibiting herbicide-resistant two-leaf stage Bromus diandrus var. rigidus biotype R1 to ALS-inhibiting herbicide-susceptible two-leaf stage Bromus diandrus var. rigidus; type: functional; in short: as §1
[7] = system: Bromus diandrus var. rigidus; test: Resistance index, ratio of LD50 for ALS-inhibiting herbicide-resistant two-leaf stage Bromus diandrus var. rigidus biotype R3 to ALS-inhibiting herbicide-susceptible two-leaf stage Bromus diandrus var. rigidus; type: functional; in short: as §1
[8] = system: Bromus diandrus var. rigidus; test: Resistance index, ratio of LD50 for ALS-inhibiting herbicide-resistant two-leaf stage Bromus diandrus var. rigidus biotype R4 to ALS-inhibiting herbicide-susceptible two-leaf stage Bromus diandrus var. rigidus; type: functional; in short: as §1
[9] = system: Bromus diandrus var. rigidus; test: Herbicidal activity against ALS-inhibiting herbicide-resistant two-leaf stage Bromus diandrus var. rigidus biotype R5 seedlings exposed to compound spraying measured 28 days after compound spraying; type: functional; in short: as §1
[10] = system: Bromus diandrus var. rigidus; test: Herbicidal activity against ALS-inhibiting herbicide-resistant two-leaf stage Bromus diandrus var. rigidus biotype R3 seedlings exposed to compound spraying measured 28 days after compound spraying; type: functional; in short: as §1
[11] = system: Bromus diandrus var. rigidus; test: Resistance index, ratio of LD50 for ALS-inhibiting herbicide-resistant two-leaf stage Bromus diandrus var. rigidus biotype R2 to ALS-inhibiting herbicide-susceptible two-leaf stage Bromus diandrus var. rigidus; type: functional; in short: as §1
[12] = system: Bromus diandrus var. rigidus; test: Herbicidal activity against ALS-inhibiting herbicide-resistant two-leaf stage Bromus diandrus var. rigidus biotype R4 seedlings exposed to compound spraying measured 28 days after compound spraying; type: functional; in short: as §1
[13] = system: Bromus diandrus var. rigidus; test: Herbicidal activity against ALS-inhibiting herbicide-susceptible two-leaf stage Bromus diandrus var. rigidus seedlings exposed to compound spraying measured 28 days after compound spraying; type: functional; in short: as §1
[14] = system: Bromus diandrus var. rigidus; test: Herbicidal activity against ALS-inhibiting herbicide-resistant two-leaf stage Bromus diandrus var. rigidus biotype R5 seedlings assessed as reduction in above-ground biomass exposed to compound spraying in presence of 1000 g/ha cytochrome P450 inhibitor malathion measured […]; type: functional, organism-based
In short: (§2)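 Seeds were germinated on 1% water agar for 7–10 days at ambient conditions, then sprayed at the 2–3-leaf stage. Malathion at 1000 g ha−1 was sprayed 30 min before the herbicide, or omitted. Herbicide doses were 18.75–600 g ha−1. Survival and dried above-ground biomass were assessed 21 days after treatment, with two replicates. LD50 came from non-linear regression, and R/S is the ratio of resistant to susceptible LD50.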

[15] = system: Bromus diandrus var. rigidus; test: Herbicidal activity against ALS-inhibiting herbicide-resistant two-leaf stage Bromus diandrus var. rigidus biotype R2 seedlings exposed to compound spraying in absence of 1000 g/ha cytochrome P450 inhibitor malathion measured […] after compound spraying; type: functional; in short: as §2
[16] = system: Bromus diandrus var. rigidus; test: Herbicidal activity against ALS-inhibiting herbicide-resistant two-leaf stage Bromus diandrus var. rigidus biotype R3 seedlings exposed to compound spraying in presence of 1000 g/ha cytochrome P450 inhibitor malathion measured […]; type: functional; in short: as §2
[17] = system: Bromus diandrus var. rigidus; test: Herbicidal activity against ALS-inhibiting herbicide-resistant two-leaf stage Bromus diandrus var. rigidus biotype R6 seedlings exposed to compound spraying in presence of 1000 g/ha cytochrome P450 inhibitor malathion measured […]; type: functional; in short: as §2
[18] = system: Bromus diandrus var. rigidus; test: (§3) Resistance index, ratio of LD50 for ALS-inhibiting herbicide-resistant two-leaf stage Bromus diandrus var. rigidus biotype R3 in absence of 1000 g/ha cytochrome P450 inhibitor malathion to LD50 for ALS-inhibiting herbicide-susceptible two-leaf stage Bromus diandrus var. rigidus in absence of 1000 g/ha cytochrome P450 inhibitor malathion; type: functional; in short: as §2
[19] = system: Bromus diandrus var. rigidus; test: as §3, with “R5” for “R3”; type: functional; in short: as §2
[20] = system: Bromus diandrus var. rigidus; test: Herbicidal activity against ALS-inhibiting herbicide-resistant two-leaf stage Bromus diandrus var. rigidus biotype R2 seedlings exposed to compound spraying in presence of 1000 g/ha cytochrome P450 inhibitor malathion measured […]; type: functional; in short: as §2
[21] = system: Bromus diandrus var. rigidus; test: as §3, with “R4” for “R3”; type: functional; in short: as §2
[22] = system: Bromus diandrus var. rigidus; test: as §3, with “R6” for “R3”, “presence” for “absence”; type: functional; in short: as §2
[23] = system: Bromus diandrus var. rigidus; test: as §3, with “R5” for “R3”, “presence” for “absence”; type: functional; in short: as §2
[24] = system: Bromus diandrus var. rigidus; test: Herbicidal activity against ALS-inhibiting herbicide-resistant two-leaf stage Bromus diandrus var. rigidus biotype R6 seedlings assessed as reduction in above-ground biomass exposed to compound spraying in presence of 1000 g/ha cytochrome P450 inhibitor malathion measured […]; type: functional, organism-based; in short: as §2
[25] = system: Bromus diandrus var. rigidus; test: Herbicidal activity against ALS-inhibiting herbicide-resistant two-leaf stage Bromus diandrus var. rigidus biotype R5 seedlings exposed to compound spraying in presence of 1000 g/ha cytochrome P450 inhibitor malathion measured […]; type: functional; in short: as §2
[26] = system: Bromus diandrus var. rigidus; test: as §3, with “presence” for “absence”; type: functional; in short: as §2
[27] = system: Bromus diandrus var. rigidus; test: Herbicidal activity against ALS-inhibiting herbicide-resistant two-leaf stage Bromus diandrus var. rigidus biotype R1 seedlings exposed to compound spraying in presence of 1000 g/ha cytochrome P450 inhibitor malathion measured […]; type: functional; in short: as §2
[28] = system: Bromus diandrus var. rigidus; test: Herbicidal activity against ALS-inhibiting herbicide-resistant two-leaf stage Bromus diandrus var. rigidus biotype R6 seedlings exposed to compound spraying in absence of 1000 g/ha cytochrome P450 inhibitor malathion measured […]; type: functional; in short: as §2
[29] = system: Bromus diandrus var. rigidus; test: Herbicidal activity against ALS-inhibiting herbicide-susceptible two-leaf stage Bromus diandrus var. rigidus seedlings exposed to compound spraying in absence of 1000 g/ha cytochrome P450 inhibitor malathion measured […] after compound spraying; type: functional; in short: as §2
[30] = system: Bromus diandrus var. rigidus; test: Herbicidal activity against ALS-inhibiting herbicide-susceptible two-leaf stage Bromus diandrus var. rigidus seedlings exposed to compound spraying in presence of 1000 g/ha cytochrome P450 inhibitor malathion measured […]; type: functional; in short: as §2
[31] = system: Bromus diandrus var. rigidus; test: Herbicidal activity against ALS-inhibiting herbicide-resistant two-leaf stage Bromus diandrus var. rigidus biotype R5 seedlings exposed to compound spraying in absence of 1000 g/ha cytochrome P450 inhibitor malathion measured […]; type: functional; in short: as §2
[32] = system: Bromus diandrus var. rigidus; test: Herbicidal activity against ALS-inhibiting herbicide-resistant two-leaf stage Bromus diandrus var. rigidus biotype R3 seedlings exposed to compound spraying in absence of 1000 g/ha cytochrome P450 inhibitor malathion measured […]; type: functional; in short: as §2
[33] = system: Bromus diandrus var. rigidus; test: as §3, with “R1” for “R3”, “presence” for “absence”; type: functional; in short: as §2
[34] = system: Bromus diandrus var. rigidus; test: as §3, with “R6” for “R3”; type: functional; in short: as §2
[35] = system: Bromus diandrus var. rigidus; test: as §3, with “R4” for “R3”, “presence” for “absence”; type: functional; in short: as §2
[36] = system: Bromus diandrus var. rigidus; test: as §3, with “R1” for “R3”; type: functional; in short: as §2
[37] = system: Bromus diandrus var. rigidus; test: Herbicidal activity against ALS-inhibiting herbicide-resistant two-leaf stage Bromus diandrus var. rigidus biotype R1 seedlings assessed as reduction in above-ground biomass exposed to compound spraying in presence of 1000 g/ha cytochrome P450 inhibitor malathion measured […]; type: functional, organism-based; in short: as §2
[38] = system: Bromus diandrus var. rigidus; test: Herbicidal activity against ALS-inhibiting herbicide-resistant two-leaf stage Bromus diandrus var. rigidus biotype R2 seedlings assessed as reduction in above-ground biomass exposed to compound spraying in presence of 1000 g/ha cytochrome P450 inhibitor malathion measured […]; type: functional, organism-based; in short: as §2
[39] = system: Bromus diandrus var. rigidus; test: Herbicidal activity against ALS-inhibiting herbicide-resistant two-leaf stage Bromus diandrus var. rigidus biotype R1 seedlings exposed to compound spraying in absence of 1000 g/ha cytochrome P450 inhibitor malathion measured […]; type: functional; in short: as §2
[40] = system: Bromus diandrus var. rigidus; test: Herbicidal activity against ALS-inhibiting herbicide-resistant two-leaf stage Bromus diandrus var. rigidus biotype R4 seedlings exposed to compound spraying in absence of 1000 g/ha cytochrome P450 inhibitor malathion measured […]; type: functional; in short: as §2
[41] = system: Bromus diandrus var. rigidus; test: as §3, with “R2” for “R3”; type: functional; in short: as §2
[42] = system: Bromus diandrus var. rigidus; test: Herbicidal activity against ALS-inhibiting herbicide-resistant two-leaf stage Bromus diandrus var. rigidus biotype R4 seedlings exposed to compound spraying in presence of 1000 g/ha cytochrome P450 inhibitor malathion measured […] after compound spraying; type: functional; in short: as §2
[43] = system: Bromus diandrus var. rigidus; test: Herbicidal activity against ALS-inhibiting herbicide-resistant two-leaf stage Bromus diandrus var. rigidus biotype R3 seedlings assessed as reduction in above-ground biomass exposed to compound spraying in presence of 1000 g/ha cytochrome P450 inhibitor malathion measured […]; type: functional, organism-based; in short: as §2
[44] = system: Bromus diandrus var. rigidus; test: as §3, with “R2” for “R3”, “presence” for “absence”; type: functional; in short: as §2
[45] = system: Bromus diandrus var. rigidus; test: Herbicidal activity against ALS-inhibiting herbicide-resistant two-leaf stage Bromus diandrus var. rigidus biotype R4 seedlings assessed as reduction in above-ground biomass exposed to compound spraying in presence of 1000 g/ha cytochrome P450 inhibitor malathion measured […]; type: functional, organism-based; in short: as §2

Cc1cc(C)nc(NC(=O)NS(=O)(=O)c2ccccc2C(=O)O)n1 [SULFOMETURON]
Ratio [1]: 4.1
Ratio [2]: 3.8
LD50 [3]: 30 g/ha
LD50 [4]: 41 g/ha
LD50 [5]: 33 g/ha
Ratio [6]: 3
Ratio [7]: 3.1
Ratio [8]: 3
LD50 [9]: 38 g/ha
LD50 [10]: 31 g/ha
Ratio [11]: 3.3
LD50 [12]: 30 g/ha
LD50 [13]: 10 g/ha

CCS(=O)(=O)c1nc2ccccn2c1S(=O)(=O)NC(=O)Nc1nc(OC)cc(OC)n1 [SULFOSULFURON]
Activity [14]: Active
LD50 [15]: 166 g/ha
LD50 [16]: 16 g/ha
LD50 [17]: 11 g/ha
Ratio [18]: 8.2
Ratio [19]: 6.6
LD50 [20]: 10 g/ha
Ratio [21]: 11.3
Ratio [22]: 1.8
Ratio [23]: 2
Activity [24]: Active
LD50 [25]: 12 g/ha
Ratio [26]: 2.6
LD50 [27]: 16 g/ha
LD50 [28]: 127 g/ha
LD50 [29]: 21 g/ha
LD50 [30]: 6 g/ha
LD50 [31]: 140 g/ha
LD50 [32]: 173 g/ha
Ratio [33]: 2.6
Ratio [34]: 6
Ratio [35]: 2.1
Ratio [36]: 8.7
Activity [37]: Active
Activity [38]: Active
LD50 [39]: 183 g/ha
LD50 [40]: 239 g/ha
Ratio [41]: 7.9
LD50 [42]: 13 g/ha
Activity [43]: Active
Ratio [44]: 1.6
Activity [45]: Active
